Results: ChEMBL document CHEMBL2384994, “Discovery and evaluation of piperid-4-one-containing mono-carbonyl analogs of curcumin as anti-inflammatory agents” (Bioorg Med Chem, 2013)
Calls of active or inactive are those of the source. The rule behind the calls is not given here.

Key:
RAW264.7 [1] = assay: Antiinflammatory activity in mouse RAW264.7 cells assessed as inhibition of LPS-induced IL6 release at 10 uM incubated for 2 hrs prior to LPS-challenge measured after 22 hrs by ELISA relative to LPS-treated control; type: functional
Method in brief: (§1)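 Pretreated with compound or DMSO vehicle for 2 h (screen at 10 µM; dose series 1, 5, 10 µM), then LPS 0.5 µg/mL for 22 h. Medium IL-6 measured by ELISA, normalized to cellular total protein, expressed as % of LPS control. Mean ± SE of 3–6 independent experiments.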

[2] = target: MAP kinase p38 (Mus musculus) (UniProt P47811+O08911+Q9WUI1+Q9Z1B7); assay: Inhibition of LPS-induced p38 phosphorylation in ICR mouse MPM cells at 10 uM incubated for 2 hrs prior to LPS-challenge measured after 1 hr by Western blot analysis; type: cell-based
Method in brief: (§2)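 Primary peritoneal macrophages from ICR mice plated at 1.2 × 10⁶/plate overnight. Pretreated with DMSO or compound for 2 h, then LPS 10 ng/mL for 1 h. Cells lysed; 40–60 µg lysate run on 10% SDS-PAGE and blotted to nitrocellulose. Blocked in TBS pH 7.6 with 0.05% Tween 20 and 5% milk. Probed for IκB, p-JNK, p-ERK, p-p38 against GAPDH or the total protein. Detection by HRP secondary and ECL. Optical density given as % of control.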

RAW264.7 [3] = assay: Antiinflammatory activity in mouse RAW264.7 cells assessed as inhibition of LPS-induced IL6 release incubated for 2 hrs prior to LPS-challenge measured after 22 hrs by ELISA; type: functional, cell-based; method in brief: as §1
MPM [4] = assay: Inhibition of NFkappaB activation in ICR mouse MPM cells assessed as inhibition of LPS-induced IkappaB degradation at 10 uM incubated for 2 hrs prior to LPS-challenge measured after 1 hr by Western blot analysis; type: cell-based; method in brief: as §2
MPM [5] = assay: Inhibition of LPS-induced ERK phosphorylation in ICR mouse MPM cells at 10 uM incubated for 2 hrs prior to LPS-challenge measured after 1 hr by Western blot analysis; type: cell-based; method in brief: as §2
Mus musculus [6] = assay: Toxicity in C57BL/6 mouse assessed as decrease in body weight at 20 mg/kg, ip after 3 days; type: organism-based; parameters: dose 20 mg/kg, route intraperitoneal; conditions: in vivo, 72 h
Method in brief: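 Male C57BL/6 mice (18–22 g) given compound ip at 20 mg/kg, prepared at 2 mg/mL in water with macrogol 15 hydroxystearate (5–10%) ± MCT (0.5–2%). Vehicle was 10% solubilizer with 2% MCT. LPS 20 mg/kg iv given 15 min later. Body weight and survival recorded every 24 h for 7 days; n = 10 per group.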

MPM [7] = assay: Inhibition of LPS-induced ERK phosphorylation in ICR mouse MPM cells incubated for 2 hrs prior to LPS-challenge measured after 1 hr by Western blot analysis; type: cell-based; method in brief: as §2
Mus musculus [8] = assay: Antiinflammatory activity in C57BL/6 mouse assessed as protection against LPS-induced septic death by measuring survival at 15 mg/kg, ip administered 15 mins prior to LPS challenge measured after 7 days relative to vehicle-treated control; type: functional; conditions: route intraperitoneal
Method in brief: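 Male C57BL/6 mice (18–22 g), n = 10 per group, given compound ip 15 min before LPS (20 mg/kg, iv). Compound at 2 mg/mL in water with macrogol 15 hydroxystearate (5–10% final) ± medium-chain triglycerides (0.5–2% final), dissolved at 37 °C. Vehicle was 10% solubilizer plus 2% MCT. Survival and body weight recorded every 24 h for 7 days.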

RAW264.7 [9] = assay: Cytotoxicity against mouse RAW264.7 cells; type: cell-based
MPM [10] = assay: Inhibition of NFkappaB activation in ICR mouse MPM cells assessed as inhibition of LPS-induced IkappaB degradation incubated for 2 hrs prior to LPS-challenge measured after 1 hr by Western blot analysis; type: cell-based; method in brief: as §2
MPM [11] = assay: Inhibition of LPS-induced JNK phosphorylation in ICR mouse MPM cells at 10 uM incubated for 2 hrs prior to LPS-challenge measured after 1 hr by Western blot analysis; type: cell-based; method in brief: as §2
MPM [12] = assay: Inhibition of LPS-induced JNK phosphorylation in ICR mouse MPM cells incubated for 2 hrs prior to LPS-challenge measured after 1 hr by Western blot analysis; type: cell-based; method in brief: as §2

CN1C/C(=C\c2ccc(F)cc2)C(=O)/C(=C/c2ccc(F)cc2)C1
inhibition (RAW264.7 [1]): Active

O=C1/C(=C/c2ccc(O)cc2)CNC/C1=C\c1ccc(O)cc1
inhibition [2]: inactive

O=C1/C(=C/c2ccc(O)c(O)c2)CCC/C1=C\c1ccc(O)c(O)c1
inhibition (RAW264.7 [1]): Active

CCCN1C/C(=C\c2ccccc2Cl)C(=O)/C(=C/c2ccccc2Cl)C1
inhibition (RAW264.7 [1]): Active

COc1cc(/C=C2\CNC/C(=C\c3cc(OC)c(OC)c(OC)c3)C2=O)cc(OC)c1OC
IC50 (RAW264.7 [3]): < 1000 nM | inhibition (RAW264.7 [3]): Dose-dependent effect | inhibition at 10 µM (RAW264.7 [1]): 96% | inhibition (MPM [4]): Active | inhibition (MPM [5]): Active | Activity (Mus musculus [6]): Toxic | inhibition (MPM [7]): Dose-dependent effect | Activity (Mus musculus [8]): 80% | Activity (RAW264.7 [9]): Non-toxic | inhibition (MPM [10]): Dose-dependent effect

COc1cc(/C=C/C(=O)CC(=O)/C=C/c2ccc(O)c(OC)c2)ccc1O
inhibition (MPM [11]): Active

CCN1C/C(=C\c2ccccc2Br)C(=O)/C(=C/c2ccccc2Br)C1
inhibition (RAW264.7 [1]): Active

COc1ccc(/C=C2\CN(C)C/C(=C\c3ccc(OC)c(OC)c3)C2=O)cc1OC
inhibition at 10 µM (RAW264.7 [1]): 90%

COc1ccc(/C=C2\CNC/C(=C\c3ccc(OC)c(OC)c3)C2=O)cc1OC
IC50 (RAW264.7 [3]): 2680 nM | inhibition (RAW264.7 [3]): Dose-dependent effect | inhibition at 10 µM (RAW264.7 [1]): 98% | inhibition (MPM [4]): Active | inhibition (MPM [5]): Active | Activity (Mus musculus [6]): Toxic | inhibition (MPM [7]): Dose-dependent effect | inhibition (MPM [12]): Dose-dependent effect | Activity (Mus musculus [8]): 60% | Activity (RAW264.7 [9]): Non-toxic | inhibition (MPM [10]): Dose-dependent effect | inhibition (MPM [11]): Active

CN1C/C(=C\c2ccccc2F)C(=O)/C(=C/c2ccccc2F)C1
inhibition (RAW264.7 [1]): Active

O=C1/C(=C/c2cccc(O)c2)CNC/C1=C\c1cccc(O)c1
IC50 (RAW264.7 [3]): 4190 nM | inhibition (RAW264.7 [3]): Dose-dependent effect | Activity (RAW264.7 [9]): Non-toxic

O=C(/C=C/c1ccc(O)c(O)c1)/C=C/c1ccc(O)c(O)c1
inhibition (RAW264.7 [1]): Active

O=C1/C(=C/c2ccccc2F)CNC/C1=C\c1ccccc1F
inhibition (RAW264.7 [1]): Active

CCCN1C/C(=C\c2ccc(OC)c(OC)c2)C(=O)/C(=C/c2ccc(OC)c(OC)c2)C1
IC50 (RAW264.7 [3]): 2040 nM | inhibition (RAW264.7 [3]): Dose-dependent effect | inhibition at 10 µM (RAW264.7 [1]): 90% | inhibition (MPM [4]): inactive | inhibition (MPM [5]): inactive | inhibition [2]: inactive | Activity (RAW264.7 [9]): Non-toxic | inhibition (MPM [11]): inactive

O=C1/C(=C/c2ccc(O)c(O)c2)CC/C1=C\c1ccc(O)c(O)c1
inhibition (RAW264.7 [1]): Active
